Reference: PMC10072318 (Bioorganic & medicinal chemistry letters, 2023)
Entries after “also recorded” stand apart in the source; their conditions may differ.

Tests used:
[1] = test system: S. mansoni schistosomula (post-infective larvae); details: cited from earlier work
[2] = test system: S. mansoni adults; details: cited from earlier work
[3] = test system: adult S. mansoni; experiment: Adult S. mansoni severity score assay; type: cell-based, Schistosoma mansoni; details: for Antischistosomal activity in words: 5 μM, SAR discussion
Procedure, shortened: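 Adult worms were exposed to the test compound at 5 μM. Responses were scored visually at 1, 5, 24 and 48 h using a constrained nomenclature of descriptors for the worm's responses to chemical insult. Each descriptor carries a value, and these values are summed into a severity score ranging from 0 (no activity) to 4 (maximum activity).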

Row | Structure (SMILES) | Antischistosomal activity in words [3] | further results
1 | O=C(Nc1ccc(C(F)(F)F)c(C(F)(F)F)c1)c1cc(Cl)ccc1O [compound 1] | – | Killing of S. mansoni schistosomula in vitro [1]: kill S. mansoni adults[6] and schistosomula; Killing of S. mansoni adults in vitro [2]: kill S. mansoni adults
2 | O=C(Nc1ccccc1)c1ccc(C(F)(F)F)cc1 [compound 6] | inactive | –
3 | Cc1ccc(NC(=O)c2ccc(C(F)(F)F)cc2)cc1C [compound 7] | retains substantial potency | –
4 | COc1ccc(NC(=O)c2ccc(C(F)(F)F)cc2)cc1OC [compound 8] | inactive; also recorded: eliminated activity | –
5 | O=C(Nc1ccc(Cl)c(Cl)c1)c1ccc(C(F)(F)F)cc1 [compound 9] | – | Time by which adult worm integrity was severely compromised [3]: ≤ 1 h
6 | O=C(Nc1cccc(C(F)(F)F)c1)c1ccc(C(F)(F)F)cc1 [compound 11] | – | Time by which adult worm integrity was severely compromised [3]: ≤ 1 h
7 | O=C(Nc1ccc(F)c(F)c1)c1ccc(F)cc1 [compound 13] | activity was essentially compromised | –
8 | Cc1ccc(NC(=O)c2ccccc2)cc1C [compound 14] | abolished activity | –
9 | O=C(Nc1cccc(C(F)(F)F)c1)c1ccccc1 [compound 15] | abolished activity | –
10 | O=C(Nc1cccc(C(F)(F)F)c1)c1ccc(F)cc1 [compound 16] | activity was essentially abolished | –
11 | N#Cc1ccc(C(=O)Nc2cccc(C(F)(F)F)c2)cc1 [compound 18] | abolished activity | –
12 | O=C(Nc1ccccc1)c1ccc(F)cc1 [compound 23] | inactive | –
13 | O=C(Nc1ccc(Cl)c(Cl)c1)c1ccccc1 [compound 25] | some activity was retained | –
14 | O=C(Nc1ccc(Cl)nn1)c1cccc(F)c1 [compound 31, N-(6-chloropyridazin-3-yl)-3-fluorobenzamide] | inactive | –
